# Data published in publication PMC2685149 (Nuclear medicine and biology, 2009).
# Several values for one entry are separate records, joined by “and”; a condition that tells them apart may be missing. Equal values may be shown once. Bridge positions count the residues as written; N and C are the ends. Square brackets hold non-standard residues; d marks the D form. Peptide text beside a SMILES is read from it. * marks the point of attachment. DOTA = O=C(O)CN1CCN(CC(=O)O)CCN(CC(=O)*)CCN(CC(=O)O)CC1; Nle = CCCC[C@H](N)C(=O)O
# Key:
# [1] = Stability in mouse serum; assay type: in vitro ADME; conditions: 37°C, 24 h
# [2] = test system: B16/F10 pulmonary melanoma metastases; conditions: mouse, in vivo
# [3] = test system: B16/F10 melanoma cells; experiment: Cellular efflux in B16/F10 cells; assay type: cell-based, murine; conditions: 2 h after incubating cells in culture media
# In short: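 B16/F10 cells were loaded with the HPLC-purified 111In-labelled test peptide for 2 h at 25°C, then rinsed twice with ice-cold pH 7.4 0.2% BSA/0.01 M PBS. Release of radioactivity into the culture medium was then followed. At 20, 40, 60, 90 and 120 min, cell-surface and intracellular activities were collected separately and gamma-counted.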
# [4] = Biodistribution in normal C57 mice; assay type: in vivo; conditions: C57, mouse, 0.037 MBq, total radioactivity; for dose excreted: urine, percent injected dose, normal mice, Mean±SD, n=5
# [5] = test system: flank B16/F1 murine melanoma; conditions: cited from earlier work
# [6] = test system: B16/F10 melanoma cells; experiment: Cellular internalization in B16/F10 cells; assay type: cell-based, murine; conditions: after 2 h incubation, 25°C
# In short: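 B16/F10 cells were washed with binding medium and incubated at 25°C for 20, 40, 60, 90 and 120 min (n=4) with about 200,000 cpm (0.019 pmol) of HPLC-purified 111In-labelled test peptide. Cells were rinsed with ice-cold PBS/BSA. Surface-bound activity was stripped with pH 4.5 acetate buffer (0.9% NaCl, 0.2% BSA). Cells were then lysed in 1 N NaOH for 5 min, and both fractions were gamma-counted.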
# [7] = test system: B16/F10 pulmonary metastatic melanoma-bearing C57 mice; experiment: Biodistribution in B16/F10 pulmonary metastatic melanoma-bearing C57 mice; assay type: in vivo, mouse; conditions: 16 days post the cell injection
# In short: (§1)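 Lung metastases were induced in C57 mice by tail-vein injection of 0.2 million cultured B16/F10 cells and used 16 days later. Normal C57 mice served as comparators. Each mouse got 0.037 MBq of HPLC-purified 111In-labelled test peptide by tail vein. Groups of 5 were killed at 2, 4 and 24 h, and organs were weighed and gamma-counted. Blood was taken as 6.5% of body weight. Ratios compare metastatic-lung with normal-lung uptake.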
# [8] = as above; assay type: in vivo, mouse; conditions: C57, mouse, 0.037 MBq; for tissue uptake at 4 h / tissue uptake at 24 h / tissue uptake at 2 h: intravenous
# In short: as §1
# [9] = intestine, iv, total radioactivity
# [10] = lung/blood, iv, total radioactivity
# [11] = lung/kidney, iv, total radioactivity
# [12] = lung/liver, iv, total radioactivity
# [13] = lung/muscle, iv, total radioactivity
smiles,measurement,setting,value
"CCCC[C@@H]1NC(=O)[C@@H](NC(=O)[C@H](CCC(=O)O)NC(=O)CNC(=O)CN2CCN(CC(=O)O)CCN(CC(=O)O)CCN(CC(=O)O)CC2)CCCCNC(=O)C[C@@H](C(N)=O)NC(=O)[C@H](C(C)C)NC(=O)[C@@H]2CCCN2C(=O)[C@H](CCCNC(=N)N)NC(=O)CNC(=O)[C@H](Cc2c[nH]c3ccccc23)NC(=O)[C@H](CCCNC(=N)N)NC(=O)[C@@H](Cc2ccccc2)NC(=O)[C@H](Cc2c[nH]cn2)NC(=O)[C@H](CCC(=O)O)NC1=O [^111In-DOTA-GlyGlu-CycMSH, ^111In-labeled 1,4,7,10-Tetraazacyclododecane-1,4,7,10-tetraacetic acid-Gly-Glu-c[Lys-Nle-Glu-His-DPhe-Arg-Trp-Gly-Arg-Pro-Val-Asp], metal not drawn] ({DOTA}-GEK[Nle]EH[dF]RWGRPVD-NH2; lactam 3-14; C-terminus assumed)",stability in mouse serum,[1],stable
same,accumulation of activity in normal organs in whole-body SPECT/CT image,[2],extremely low
same,activity remained inside the cells (efflux),[3],90.6±5.3% and ~90%
same,tissue uptake dose at 2 h,"[4]; intestine, iv",7.08 ± 1.54 %ID
same,tissue uptake dose at 4 h,"[4]; intestine, iv",4.65 ± 0.85 %ID
same,tissue uptake dose at 24 h,"[4]; intestine, iv",0.11 ± 0.08 %ID
same,tissue uptake at 2 h,"[4]; kidneys, intravenous",14.1 ± 2.23 %ID/g
same,tissue uptake at 24 h,"[4]; kidneys, intravenous",13.5 ± 1.48 %ID/g
same,tissue uptake at 4 h,"[4]; liver, intravenous",0.38 ± 0.01 %ID/g
same,tissue to tissue ratio at 24 h,"[4]; lung and muscle, iv",1.5
same,tissue to tissue ratio at 2 h,"[4]; lung/blood, iv",8
same,tissue to tissue ratio at 4 h,"[4]; lung/blood, iv",2.5
same,tissue to tissue ratio at 24 h,"[4]; lung/blood, iv",1
same,tissue to tissue ratio at 2 h,"[4]; lung/kidney, iv",0.01
same,tissue to tissue ratio at 4 h,"[4]; lung/kidney, iv",0.01
same,tissue to tissue ratio at 4 h,"[4]; lung/liver, iv",0.13
same,tissue to tissue ratio at 24 h,"[4]; lung/liver, iv",0.25
same,tissue to tissue ratio at 2 h,"[4]; lung/muscle, iv",2.67
same,tissue to tissue ratio at 4 h,"[4]; lung/muscle, iv",1.67
same,tissue uptake at 4 h,"[4]; skin, intravenous",0.23 ± 0.08 %ID/g
same,tissue uptake at 2 h,"[4]; stomach, intravenous",0.14 ± 0.07 %ID/g
same,dose excreted,"[4]; iv, 2 h post-injection",84.7 ± 1.97%
same,dose excreted,"[4]; iv, 4 h post-injection",89 ± 0.92%
same,dose excreted,"[4]; iv, 24 h post-injection",96.06 ± 0.53%
same,tumor uptake,"[5]; 2 h post-injection, flank B16/F1 murine melanoma-bearing mouse model",10.40±1.40 % ID/g
same,reduction of renal uptake by negatively-charged -Gly-Glu- linker,"[5]; 4 h post-injection, without affecting the tumor uptake",44%
same,activity internalized in the cells,[6],79.7±10.1%
same,uptake in metastatic melanoma-bearing lung relative to normal lung,[7]; 2 h post-injection,25.0 times
same,uptake in metastatic melanoma-bearing lung relative to normal lung,[7]; 4 h post-injection,36.6 times
same,uptake in metastatic melanoma-bearing lung relative to normal lung,[7]; 24 h post-injection,9.7 times
same,tissue uptake dose at 2 h,[8]; [9],7.7 ± 2.05 %ID
same,tissue uptake dose at 4 h,[8]; [9],5.97 ± 0.48 %ID
same,tissue uptake dose at 24 h,[8]; [9],0.11 ± 0.03 %ID
same,tissue uptake at 4 h,"[8]; kidneys, total radioactivity",14.5 ± 0.21 %ID/g
same,tissue uptake at 24 h,"[8]; kidneys, total radioactivity",15.1 ± 0.86 %ID/g
same,tissue uptake at 4 h,"[8]; liver, total radioactivity",0.45 ± 0.05 %ID/g
same,tissue uptake at 4 h,[8]; lung,1.83 ± 0.12 %ID/g
same,tissue uptake at 24 h,[8]; lung,0.29 ± 0.06 %ID/g
same,tissue to tissue ratio at 2 h,[8]; [10],16.7
same,tissue to tissue ratio at 4 h,[8]; [10],61
same,tissue to tissue ratio at 24 h,[8]; [10],9.67
same,tissue to tissue ratio at 2 h,[8]; [11],0.12
same,tissue to tissue ratio at 4 h,[8]; [11],0.13
same,tissue to tissue ratio at 2 h,[8]; [12],4.76
same,tissue to tissue ratio at 4 h,[8]; [12],4.07
same,tissue to tissue ratio at 24 h,[8]; [12],2.23
same,tissue to tissue ratio at 2 h,[8]; [13],50
same,tissue to tissue ratio at 4 h,[8]; [13],61
same,tissue to tissue ratio at 24 h,[8]; [13],9.67
same,tissue uptake at 2 h,"[8]; skin, total radioactivity",0.26 ± 0.22 %ID/g
same,tissue uptake at 4 h,"[8]; skin, total radioactivity",0.36 ± 0.08 %ID/g
same,tissue uptake at 2 h,"[8]; spleen, total radioactivity",0.26 ± 0.07 %ID/g
